Calls of active or inactive are those of the source.
Experiments:
[1] = target: T1, Glycerophosphocholine cholinephosphodiesterase ENPP6 (Homo sapiens) (UniProt Q6UWR7); experiment: Inhibition of NPP6 expressed in human HEK293 cells at 10 uM; type: cell-based
T1 sequence (whole entry): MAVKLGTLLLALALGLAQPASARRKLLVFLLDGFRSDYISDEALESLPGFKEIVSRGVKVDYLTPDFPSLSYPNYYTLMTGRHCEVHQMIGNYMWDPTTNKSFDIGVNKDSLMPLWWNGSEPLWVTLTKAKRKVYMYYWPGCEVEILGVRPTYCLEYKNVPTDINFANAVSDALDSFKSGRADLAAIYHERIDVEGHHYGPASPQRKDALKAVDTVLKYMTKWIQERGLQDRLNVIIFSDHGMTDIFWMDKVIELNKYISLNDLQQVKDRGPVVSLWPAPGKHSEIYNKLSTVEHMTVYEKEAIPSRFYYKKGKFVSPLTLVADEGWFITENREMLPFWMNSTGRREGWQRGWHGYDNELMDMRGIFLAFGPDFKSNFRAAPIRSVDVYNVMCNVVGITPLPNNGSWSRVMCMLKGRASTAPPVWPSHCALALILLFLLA
Summary of the method: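 Enzyme was soluble NPP6 in unconcentrated serum-free conditioned medium from transiently transfected HEK293 cells (48 h), making up one-third of the assay volume. Substrate was pNPPC at […] in 100 mM Tris-HCl pH 9.0, 500 mM NaCl, 0.05% Triton X-100, with inhibitor at 10 µM. A405 was read every 2 min and reported at 1 h, blank-subtracted and normalized to vehicle. Mean ± SD of ≥3 wells.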

[2] = target: T2, Ectonucleotide pyrophosphatase/phosphodiesterase family member 7 (Homo sapiens) (UniProt Q6UWV6); experiment: Inhibition of NPP7 expressed in human HEK293 cells at 10 uM; type: cell-based
T2 sequence (whole entry): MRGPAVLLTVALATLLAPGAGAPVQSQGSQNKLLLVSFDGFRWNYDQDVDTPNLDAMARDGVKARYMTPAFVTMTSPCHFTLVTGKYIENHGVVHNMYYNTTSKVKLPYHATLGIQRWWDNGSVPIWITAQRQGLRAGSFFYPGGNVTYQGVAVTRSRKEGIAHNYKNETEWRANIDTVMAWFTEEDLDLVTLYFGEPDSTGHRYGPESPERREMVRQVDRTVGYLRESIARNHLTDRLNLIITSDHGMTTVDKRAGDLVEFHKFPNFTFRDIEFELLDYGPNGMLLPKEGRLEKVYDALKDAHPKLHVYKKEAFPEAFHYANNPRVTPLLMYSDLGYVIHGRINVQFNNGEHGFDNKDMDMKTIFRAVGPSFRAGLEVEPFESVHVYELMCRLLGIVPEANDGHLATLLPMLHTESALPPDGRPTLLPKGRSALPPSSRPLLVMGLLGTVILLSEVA
Summary of the method: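 Enzyme was soluble NPP7 in concentrated (10 kDa cutoff) serum-free conditioned medium from transiently transfected HEK293 cells, making up one-third of the assay volume. Substrate was pNPPC at […] in 50 mM Tris-HCl pH 8.5, 150 mM NaCl, 10 mM taurocholic acid, no EDTA, with inhibitor at 10 µM. A405 was read every 2 min and reported at 1 h, normalized to vehicle after blank subtraction. Mean ± SD of ≥3 wells.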

Autotaxin [3] = target: T3, Autotaxin (Homo sapiens, UniProt Q13822)
Autotaxin [4] = target: T3, Autotaxin; remark: listed apart in the source
Autotaxin [5] = target: T3, Autotaxin; remark: listed apart in the source
Autotaxin [6] = target: T3, Autotaxin; remark: listed apart in the source
Autotaxin [7] = target: T3, Autotaxin; experiment: Competitive-type inhibition of autotaxin-mediated FS3 hydrolysis by Michaelis-Menten analysis
Summary of the method: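 ATX from ~10-fold concentrated serum-free conditioned medium of MDA-MB-435 cells. […] Buffer was 50 mM Tris pH 8.0 with salts and 30 µM charcoal-stripped BSA, 37 °C, fluorescence read every 2 min at ex 485/em 528. Initial rates were fitted to inhibition models, and the mechanism was assigned by lowest average percent residuals.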

Autotaxin [8] = target: T3, Autotaxin; experiment: Noncompetitive inhibition of autotaxin-mediated pNP-TMP hydrolysis by Michaelis-Menten analysis
Summary of the method: (§1)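 ATX from ~10-fold concentrated serum-free conditioned medium of MDA-MB-435 cells, used without further manipulation. […] Absorbance at 405 nm read every 2 min gave initial rates. Km came from zero-inhibitor data. Ki (free enzyme) and K'i (enzyme–substrate complex) were fitted by non-linear models, and the mechanism was assigned by the lowest average percent residuals.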

Autotaxin [9] = target: T3, Autotaxin; experiment: Noncompetitive inhibition of autotaxin-mediated pNP-TMP hydrolysis by Michaelis-Menten analysis for enzyme-substrate complex; summary of the method: as §1

| inhibition [1] | inhibition [2] | IC50 (Autotaxin [3]) [µM] | IC50 (Autotaxin [4]) [µM] | Ki (Autotaxin [5]) [µM] | Ki (Autotaxin [6]) [µM] | Ki (Autotaxin [7]) [µM] | Ki (Autotaxin [8]) [µM] | Ki (Autotaxin [9]) [µM] | Structure (SMILES) |
| --- | --- | --- | --- | --- | --- | --- | --- | --- | --- |
| inactive | inactive | – | – | – | – | – | – | – | CCn1c(SCC(=O)Nc2ccc(C(=O)O)cc2)nc2nc3c(cc2c1=O)CCCC3 |
| inactive | inactive | 6.8 | 6.8 | 5.8 | 32.3 | – | – | – | O=C(O)c1ccc(Oc2ccc(C(=O)c3ccc4c(c3)C(=O)N(c3cccc5ccccc35)C4=O)cc2)cc1 |
| inactive | inactive | 12.8 | – | 15.1 | 40.3 | – | – | – | O=C(O)c1cccc(NC(=O)c2ccc3c(c2)C(=O)N(c2ccc(/N=N/c4ccccc4)cc2)C3=O)c1 |
| inactive | inactive | 12.8 | – | – | – | 5 | – | – | O=C(O)c1ccc(CN2C(=O)c3ccc(C(=O)c4ccc5c(c4)C(=O)N(Cc4ccc(C(=O)O)cc4)C5=O)cc3C2=O)cc1 |
| inactive | inactive | – | 1.2 | – | – | 1.9 | 6.5 | 6.5 | CCn1cc(C(=O)O)c(=O)c2cnc(N3CCN(C(=S)Nc4cc(Cl)cc(Cl)c4)CC3)nc21 |
| inactive | inactive | – | – | – | – | – | – | – | CCn1cc(C(=O)O)c(=O)c2cnc(N3CCN(C(=S)NC(=O)C4c5ccccc5Oc5ccccc54)CC3)nc21 |

From ChEMBL document CHEMBL1157718, “Characterization of non-lipid autotaxin inhibitors” (Bioorg Med Chem, 2010)
